Assay results as given in ChEMBL document CHEMBL1129460, “Synthesis, biotransformation, and pharmacokinetic studies of 9-(beta-D-arabinofuranosyl)-6-azidopurine: a prodrug for ara-A designed to utilize the azide reduction pathway” (J Med Chem, 1996).

Key:
[1] = organism: Mus musculus; assay: In vitro biotransformation of compound along with coformycin in mice liver homogenate 9-(beta-D-arabinifuranosyl)adenine(ara-A) analyte; type: ADME
Summary of the method: (§1)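 Mouse liver washed in cold saline, homogenized with 1 or 1.5 weight equiv water; homogenate incubated at 37 °C with substrate (initial 100 µg/mL; coformycin co-incubated where stated), water-bath shaker, blank half kept. Samples at 0, 5, 15, 30 min and 1–5 h; acetonitrile precipitation with AzdU internal standard, gradient HPLC-UV for ara-H, ara-A and 6-AAP. Kel and T1/2 are averages of two studies.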

[2] = Pharmacokinetic parameter after dosing of 100 mg/kg of compound administered intravenously in brain; type: ADME, organism-based; set-up: dose 100 mg/kg, route intravenous; conditions: in vivo, iv
Summary of the method: (§2)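 Female NIH Swiss mice (24–28 g) dosed 100 mg/kg, iv or po by line. At least three mice were sacrificed per time point, 0.08–6 h, and whole brains were frozen at -20 °C. Extracts were assayed by HPLC-UV with AzdU internal standard. Noncompartmental analysis: linear trapezoidal AUC extrapolated to infinity, T1/2 = 0.693/λz, relative exposure re = AUC brain/AUC serum.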

[3] = organism: Mus musculus; assay: In vitro biotransformation of compound in mice liver homogenate 9-(beta-D-arabinifuranosyl)adenine(ara-A) analyte; type: ADME; summary of the method: as §1
[4] = Pharmacokinetic parameter after dosing of 100 mg/kg of compound administered orally in brain; type: ADME, organism-based; set-up: dose 100 mg/kg, route oral; conditions: in vivo, po; summary of the method: as §2
[5] = organism: Mus musculus; assay: In vitro biotransformation of compound in mice liver homogenate 9-(beta-D-arabinifuranosyl)-6-hypoxanthine(ara-H) analyte; type: ADME; summary of the method: as §1
[6] = organism: Mus musculus; assay: In vitro biotransformation of compound in mice liver homogenate 9-(beta-D-arabinifuranosyl)[…] analyte; type: ADME; summary of the method: as §1

SMILES | Kel [1] | T1/2 [1] | Activity [2] | Kel [3] | T1/2 [3] | Activity [4] | Kel [5] | T1/2 [5] | Kel [6] | T1/2 [6]
OC[C@H]1O[C@@H](n2cnc3c2NC=NC[C@H]3O)[C@H](O)[C@@H]1O.[N-]=[N+]=Nc1ncnc2c1ncn2[C@@H]1O[C@H](CO)[C@@H](O)[C@@H]1O | 0.27 h⁻¹ | 2.58 h | – | – | – | – | – | – | – | –
[N-]=[N+]=Nc1ncnc2c1ncn2[C@@H]1O[C@H](CO)[C@@H](O)[C@@H]1O | – | – | 0.02 | 0.48 h⁻¹ | 1.46 h | 0.3 | 0.26 h⁻¹ | 2.45 h | – | –
Nc1ncnc2c1ncn2[C@@H]1O[C@H](CO)[C@@H](O)[C@@H]1O [VIDARABINE] | – | – | 0.05 | – | – | 1.35 | – | – | 0.31 h⁻¹ | 2.24 h
